Data on twelve compounds can be found in ChEMBL document CHEMBL1122905, “4-Deoxypyrido[1',2':1,2]imidazo[5,4-c]rifamycin SV derivatives. A new series of semisynthetic rifamycins with high antibacterial activity and low gastroenteric absorption” (1985).

One assay deals with Klebsiella pneumoniae. Put plainly: Antimicrobial activity derived as minimum inhibitory concentration are determined using brain-heart infusion medium against Klebsiella Pneumoniae Ottaviani. Type of assay: functional. The method, boiled down:
(§1)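 Broth dilution in brain-heart infusion. Inoculum 10^6 cells/mL. MIC taken as the lowest antibiotic concentration preventing visible growth after 24 h at 35 °C.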

A further assay has as its system Pseudomonas aeruginosa. Description: Antimicrobial activity derived as minimum inhibitory concentration are determined using brain-heart infusion medium against Pseudomonas aeruginosa ATCC 10145. Type of assay: functional. The method, boiled down:
as §1

The next assay has as its system Salmonella paratyphi. Put plainly: Antimicrobial activity derived as minimum inhibitory concentration are determined using brain-heart infusion medium against Salmonella paratyphi B0248 K(Sclavo). The following applies: Salmonella enterica. It counts as functional, Salmonella enterica subsp. enterica serovar Paratyphi A. The method, boiled down:
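Broth dilution in brain-heart infusion. Inoculum 10^6 cells/mL. Incubated 24 h at 35 °C. MIC taken as the lowest antibiotic concentration that prevented visible growth.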

Assay [1] relates to Staphylococcus aureus. Description: Effective dose against Staphylococcus aureus in mice for peroral administration. The following applies: po. It counts as functional.
The test system of another assay is Escherichia coli. Description: Antimicrobial activity derived as minimum inhibitory concentration are determined using brain-heart infusion medium against Escherichia coli ML/35. Type of assay: functional. The method, boiled down:
as §1

Assay [2] deals with Staphylococcus aureus. Description: Antimicrobial activity derived as minimum inhibitory concentration are determined using brain-heart infusion medium against Staphylococcus aureus 209 P(FDA). Type of assay: functional. The method, boiled down:
as §1

Assay [3] relates to Staphylococcus aureus. Description: Effective dose against Staphylococcus aureus in mice for subcutaneous administration. It counts as functional. The following applies: sc.
The subject of assay [4] is Staphylococcus aureus. Put plainly: Effective dose against infection of the mice due to Staphylococcus aureus administered perorally. Type of assay: functional. The following applies: po.

SMILES strings stand for the structures. Converted amounts (≈) assume the structure as drawn.

Regarding `COC1/C=C/OC2(C)Oc3c(C)c(O)c4c(O)c(c(-[n+]5cccc(C(N)=O)c5)c(O)c4c3C2=O)NC(=O)/C(C)=C\C=C\C(C)C(O)C(C)C(O)C(C)C(OC(C)=O)C1C.[Br-]` (centres undefined), the MIC was over 50 µg/mL with Klebsiella pneumoniae; over 50 µg/mL against Pseudomonas aeruginosa; over 50 µg/mL in the assay on Salmonella paratyphi; over 50 µg/mL in the assay on Escherichia coli; 0.1 µg/mL against Staphylococcus aureus [2]. This compound also had an ED50 in the assay with Staphylococcus aureus [1] of over 20 mg/kg.
As to `COC1/C=C/OC2(C)Oc3c(C)c(O)c4c(O)c(c5c([n-]c6c7ccccc7cc[n+]65)c4c3C2=O)NC(=O)/C(C)=C\C=C\C(C)C(O)C(C)C(O)C(C)C(OC(C)=O)C1C` (centres undefined), the MIC with Klebsiella pneumoniae is 12 µg/mL (≈ 14.6 µM); with Pseudomonas aeruginosa, 0.7 µg/mL (≈ 0.852 µM); with Salmonella paratyphi it was 3 µg/mL (≈ 3.65 µM); with Escherichia coli it was 12 µg/mL (≈ 14.6 µM); in the assay with Staphylococcus aureus [2], under 0.005 µg/mL. Besides, the ED50 came to 2.22 mg/kg in the assay on Staphylococcus aureus [1] and 0.81 mg/kg in the assay with Staphylococcus aureus [3].
In the case of `COC1/C=C/OC2(C)Oc3c(C)c(O)c4c(O)c(c5c([n-]c6cc(C)cc[n+]65)c4c3C2=O)NC(=O)/C(C)=C\C=C\C(C)C(O)C(C)C(O)C(C)C(OC(C)=O)C1C` (centres undefined), the MIC was 25 µg/mL (≈ 31.8 µM) against Klebsiella pneumoniae; 15 µg/mL (≈ 19.1 µM) against Pseudomonas aeruginosa; 6 µg/mL (≈ 7.63 µM) in the assay with Salmonella paratyphi; 6 µg/mL (≈ 7.63 µM) in the assay with Escherichia coli; under 0.005 µg/mL with Staphylococcus aureus [2]. In the assay on Staphylococcus aureus [4], this compound yielded an ED50 of over 10 mg/kg.
With `COC(=O)c1ccc[n+](-c2c3c(O)c4c(O)c(C)c5c(c4c2O)C(=O)C(C)(O/C=C/C(OC)C(C)C(OC(C)=O)C(C)C(O)C(C)C(O)C(C)/C=C/C=C(/C)C(=O)N3)O5)c1.[Br-]` (centres undefined), the MIC was over 50 µg/mL against Klebsiella pneumoniae; over 50 µg/mL against Pseudomonas aeruginosa; 25 µg/mL against Salmonella paratyphi; over 50 µg/mL with Escherichia coli; 0.07 µg/mL in the assay on Staphylococcus aureus [2].
For the compound `COC1/C=C/OC2(C)Oc3c(C)c(O)c4c(O)c(c5c([n-]c6ccc(C)c[n+]65)c4c3C2=O)NC(=O)/C(C)=C\C=C\C(C)C(O)C(C)C(O)C(C)C(OC(C)=O)C1C` (centres undefined), the MIC was 12 µg/mL (≈ 15.3 µM) against Klebsiella pneumoniae; 3 µg/mL (≈ 3.82 µM) in the assay on Pseudomonas aeruginosa; 6 µg/mL (≈ 7.63 µM) against Salmonella paratyphi; 6 µg/mL (≈ 7.63 µM) in the assay on Escherichia coli; under 0.005 µg/mL in the assay on Staphylococcus aureus [2]. In addition, the ED50 is over 5 mg/kg in the assay on Staphylococcus aureus [1] and over 2.5 mg/kg in the assay with Staphylococcus aureus [3].
Turning to `COC1/C=C/OC2(C)Oc3c(C)c(O)c4c(O)c(c5c([n-]c6cccc[n+]65)c4c3C2=O)NC(=O)/C(C)=C\C=C\C(C)C(O)C(C)C(O)C(C)C(OC(C)=O)C1C` (centres undefined), the minimum inhibitory concentration (MIC) in the assay on Klebsiella pneumoniae is 6 µg/mL (≈ 7.77 µM); in the assay with Pseudomonas aeruginosa, 6 µg/mL (≈ 7.77 µM); in the assay with Salmonella paratyphi it was 3 µg/mL (≈ 3.89 µM); against Escherichia coli, 3 µg/mL (≈ 3.89 µM); against Staphylococcus aureus [2] it was under 0.005 µg/mL. Further, the figures for the ED50 in the assay on Staphylococcus aureus [1] and with Staphylococcus aureus [3] were 10.3 mg/kg and 0.21 mg/kg, respectively.
Take `CC[N+](CC)(CC)c1c2c(O)c3c(O)c(C)c4c(c3c1O)C(=O)C(C)(O/C=C/C(OC)C(C)C(OC(C)=O)C(C)C(O)C(C)C(O)C(C)/C=C/C=C(/C)C(=O)N2)O4.[Br-]` (centres undefined): the MIC is 50 µg/mL in the assay on Klebsiella pneumoniae; 12 µg/mL with Pseudomonas aeruginosa; 25 µg/mL in the assay on Salmonella paratyphi; over 50 µg/mL in the assay on Escherichia coli; 0.005 µg/mL against Staphylococcus aureus [2]. The compound also had an ED50 with Staphylococcus aureus [1] of over 20 mg/kg.
Consider `COC1/C=C/OC2(C)Oc3c(C)c(O)c4c(O)c(c5c([n-]c6c(C)ccc[n+]65)c4c3C2=O)NC(=O)/C(C)=C\C=C\C(C)C(O)C(C)C(O)C(C)C(OC(C)=O)C1C` (centres undefined), for which the minimum inhibitory concentration (MIC) in the assay with Klebsiella pneumoniae was 6 µg/mL (≈ 7.63 µM); with Pseudomonas aeruginosa, 0.7 µg/mL (≈ 0.891 µM); against Salmonella paratyphi, 6 µg/mL (≈ 7.63 µM); against Escherichia coli it was 6 µg/mL (≈ 7.63 µM); with Staphylococcus aureus [2] it was under 0.005 µg/mL. The results for the ED50 with Staphylococcus aureus [1] and with Staphylococcus aureus [3] were over 10 mg/kg and 0.47 mg/kg, respectively.
As for `COC1/C=C/OC2(C)Oc3c(C)c(O)c4c(O)c(c5c([n-]c6ccc(OCc7ccccc7)c[n+]65)c4c3C2=O)NC(=O)/C(C)=C\C=C\C(C)C(O)C(C)C(O)C(C)C(OC(C)=O)C1C` (centres undefined), the MIC is over 50 µg/mL with Klebsiella pneumoniae; 50 µg/mL (≈ 56.9 µM) against Pseudomonas aeruginosa; over 50 µg/mL against Salmonella paratyphi; 50 µg/mL (≈ 56.9 µM) in the assay on Escherichia coli; under 0.005 µg/mL against Staphylococcus aureus [2].
Take `COC1/C=C/OC2(C)Oc3c(C)c(O)c4c(O)c(c(-[n+]5ccc(C(C)(C)C)cc5)c(O)c4c3C2=O)NC(=O)/C(C)=C\C=C\C(C)C(O)C(C)C(O)C(C)C(OC(C)=O)C1C.[Br-]` (centres undefined): the MIC with Klebsiella pneumoniae was over 50 µg/mL; in the assay with Pseudomonas aeruginosa, over 50 µg/mL; against Salmonella paratyphi, over 50 µg/mL; against Escherichia coli it was over 50 µg/mL; in the assay with Staphylococcus aureus [2], 0.01 µg/mL.
With `COC1/C=C/OC2(C)Oc3c(C)c(O)c4c(O)c(c(-[n+]5ccccc5)c(O)c4c3C2=O)NC(=O)/C(C)=C\C=C\C(C)C(O)C(C)C(O)C(C)C(OC(C)=O)C1C.[Br-]` (centres undefined), the MIC was over 50 µg/mL in the assay with Klebsiella pneumoniae; 12 µg/mL with Pseudomonas aeruginosa; 50 µg/mL in the assay with Salmonella paratyphi; over 50 µg/mL with Escherichia coli; 0.005 µg/mL against Staphylococcus aureus [2]. In addition, the ED50 in the assay with Staphylococcus aureus [1] was over 20 mg/kg.
As to `CO[C@H]1/C=C/O[C@@]2(C)Oc3c(C)c(O)c4c(O)c(c(/C=N/N5CCN(C)CC5)c(O)c4c3C2=O)NC(=O)/C(C)=C\C=C\[C@H](C)[C@H](O)[C@@H](C)[C@@H](O)[C@@H](C)[C@H](OC(C)=O)[C@@H]1C` [RIFAMPIN], the MIC in the assay on Klebsiella pneumoniae is 25 µg/mL (≈ 30.4 µM); against Pseudomonas aeruginosa it was 12 µg/mL (≈ 14.6 µM); against Salmonella paratyphi, 12 µg/mL (≈ 14.6 µM); against Escherichia coli, 6 µg/mL (≈ 7.29 µM); with Staphylococcus aureus [2], under 0.005 µg/mL. The ED50 in the assay with Staphylococcus aureus [1] and with Staphylococcus aureus [3] was 0.14 mg/kg each time.

A word on the MIC: it is the smallest concentration in the dilution series that meets the test's criterion for growth inhibition. As usually defined, the ED50 is the midpoint of the dose-response relation.
